# From ChEMBL document CHEMBL4689842, “EUbOPEN Chemogenomics Library wave 1” (2021)
# Values joined by “and” are separate entries in the source; they are usually repeats but may differ in a detail not shown here. Equal values may be shown once.
# Tested on: HEK-293T
# Assay: Multiplex assay against HEK293T;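 on Population Tubulin-Different-Phenotype (%): share of the cells with healthy nuclei that show this phenotype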
# Format: toxicity, cell-based
# Settings: human
# Method in brief: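 Cells were classed with CellPathfinder machine-learning gating, first as Hoechst high-intensity objects or normal cells, then (normal cells) as healthy, pyknosed or fragmented nuclei, and finally (pyknosed cells) as mitotic or apoptotic. Staining of live cells at seeding used Hoechst33342, BioTracker Green Microtubule Cytoskeleton Dye, MitoTracker Red and Annexin V Alexa Fluor 680, with imaging on a CQ1 microscope at 37°C and 5% CO2 after compound addition. Tubulin, mitochondrial-mass and membrane-permeability phenotypes are per cents of healthy-nucleus cells.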
# [1] = 12 h, 10 µM, compound concentration 10 uM, replicate 1
# [2] = 12 h, 10 µM, compound concentration 10 uM, replicate 2
# [3] = 24 h, 10 µM, compound concentration 10 uM, replicate 1
# [4] = 24 h, 10 µM, compound concentration 10 uM, replicate 2
# [5] = 48 h, 10 µM, compound concentration 10 uM, replicate 1
# [6] = 48 h, 10 µM, compound concentration 10 uM, replicate 2
# [7] = 12 h, 1 µM, compound concentration 1 uM, replicate 1
# [8] = 12 h, 1 µM, compound concentration 1 uM, replicate 2
# [9] = 24 h, 1 µM, compound concentration 1 uM, replicate 1
# [10] = 24 h, 1 µM, compound concentration 1 uM, replicate 2
smiles,measurement,setting,value
CCOCCn1cc(C(=O)Nc2ccc(-n3nc(-c4cccnc4)cc3C(F)(F)F)cn2)ccc1=O [BI 1935],Population Fragmented Nuclei (%),[1],15% and 16% and 10%
same,Population Healthy Nuclei (%),[1],27% and 50% and 70%
same,Population Hoechst High Intensity Objects (%),[1],20% and 15% and 10%
same,Population Membrane Permeable-Phenotype (%),[1],6%
same,Population Mitotic Cells (%),[1],30% and 78% and 83%
same,Population Normal (%),[1],80% and 84% and 89%
same,Total Cell Count,[1],285 and 667 and 651
same,Population Fragmented Nuclei (%),[2],3% and 7%
same,Population Healthy Nuclei (%),[2],29% and 84% and 87%
same,Population Membrane Permeable-Phenotype (%),[2],3% and 10% and 2%
same,Population Mitotic Cells (%),[2],71% and 84% and 95%
same,Population Normal (%),[2],91% and 96% and 97%
same,Population Fragmented Nuclei (%),[3],20% and 16% and 10%
same,Population Healthy Nuclei (%),[3],33% and 62% and 81%
same,Population Hoechst High Intensity Objects (%),[3],18% and 14%
same,Population Mitotic Cells (%),[3],29% and 75% and 80%
same,Population Normal (%),[3],81% and 85%
same,Total Cell Count,[3],309 and 632 and 787
same,Population Healthy Nuclei (%),[4],43% and 88% and 71%
same,Population Hoechst High Intensity Objects (%),[4],2% and 4%
same,Population Mitotic Cells (%),[4],53% and 88% and 98%
same,Population Normal (%),[4],97% and 95%
same,Population Apoptotic (%),[5],59%
same,Population Fragmented Nuclei (%),[5],22%
same,Population Healthy Nuclei (%),[5],33%
same,Population Hoechst High Intensity Objects (%),[5],17%
same,Population Membrane Permeable-Phenotype (%),[5],2%
same,Population Mitochondria Different-Phenotype (%),[5],89%
same,Population Mitotic Cells (%),[5],40%
same,Population Normal (%),[5],82%
same,Population Pyknosed Nuclei (%),[5],44%
same,Population Tubulin-Different-Phenotype (%),[5],93%
same,Total Cell Count,[5],341
same,Population Apoptotic (%),[6],33%
same,Population Fragmented Nuclei (%),[6],4%
same,Population Healthy Nuclei (%),[6],61%
same,Population Hoechst High Intensity Objects (%),[6],4%
same,Population Membrane Permeable-Phenotype (%),[6],6%
same,Population Mitochondria Different-Phenotype (%),[6],55%
same,Population Mitotic Cells (%),[6],66%
same,Population Normal (%),[6],95%
same,Population Pyknosed Nuclei (%),[6],33%
same,Population Tubulin-Different-Phenotype (%),[6],79%
same,Total Cell Count,[6],283
C[C@@]1(C(=O)Nc2ccc(F)nc2)CCCN1c1nc(Nc2cc(C3CC3)n[nH]2)c2cccn2n1 [BMS-754807],Population Apoptotic (%),[7],24%
same,Population Fragmented Nuclei (%),[7],19%
same,Population Healthy Nuclei (%),[7],38%
same,Population Hoechst High Intensity Objects (%),[7],25%
same,Population Membrane Permeable-Phenotype (%),[7],7%
same,Population Mitochondria Different-Phenotype (%),[7],32%
same,Population Mitotic Cells (%),[7],75%
same,Population Normal (%),[7],74%
same,Population Pyknosed Nuclei (%),[7],42%
same,Population Tubulin-Different-Phenotype (%),[7],68%
same,Total Cell Count,[7],622
same,Population Apoptotic (%),[8],20%
same,Population Fragmented Nuclei (%),[8],3%
same,Population Healthy Nuclei (%),[8],72%
same,Population Hoechst High Intensity Objects (%),[8],12%
same,Population Mitochondria Different-Phenotype (%),[8],57%
same,Population Mitotic Cells (%),[8],80%
same,Population Normal (%),[8],87%
same,Population Pyknosed Nuclei (%),[8],23%
same,Population Tubulin-Different-Phenotype (%),[8],92%
same,Total Cell Count,[8],768
same,Population Fragmented Nuclei (%),[1],13% and 14%
same,Population Hoechst High Intensity Objects (%),[1],17% and 19%
same,Population Membrane Permeable-Phenotype (%),[1],9% and 4%
same,Population Normal (%),[1],82% and 80%
same,Population Pyknosed Nuclei (%),[1],71% and 26%
same,Total Cell Count,[1],259 and 598
same,Population Fragmented Nuclei (%),[2],7% and 3%
same,Population Hoechst High Intensity Objects (%),[2],9% and 6%
same,Population Membrane Permeable-Phenotype (%),[2],10% and 3%
same,Population Mitotic Cells (%),[2],51%
same,Population Normal (%),[2],90% and 93%
same,Population Tubulin-Different-Phenotype (%),[2],94% and 44%
same,Population Apoptotic (%),[9],25%
same,Population Fragmented Nuclei (%),[9],18%
same,Population Healthy Nuclei (%),[9],56%
same,Population Hoechst High Intensity Objects (%),[9],20%
same,Population Membrane Permeable-Phenotype (%),[9],8%
same,Population Mitochondria Different-Phenotype (%),[9],32%
same,Population Mitotic Cells (%),[9],74%
same,Population Normal (%),[9],79%
same,Population Pyknosed Nuclei (%),[9],25%
same,Population Tubulin-Different-Phenotype (%),[9],79%
same,Total Cell Count,[9],652
same,Population Apoptotic (%),[10],17%
same,Population Fragmented Nuclei (%),[10],3%
same,Population Healthy Nuclei (%),[10],82%
same,Population Hoechst High Intensity Objects (%),[10],9%
same,Population Membrane Permeable-Phenotype (%),[10],10%
same,Population Mitochondria Different-Phenotype (%),[10],44%
same,Population Mitotic Cells (%),[10],82%
same,Population Normal (%),[10],90%
same,Population Pyknosed Nuclei (%),[10],13%
same,Population Tubulin-Different-Phenotype (%),[10],95%
same,Total Cell Count,[10],865
same,Population Apoptotic (%),[3],70% and 26%
same,Population Fragmented Nuclei (%),[3],17% and 14%
same,Population Hoechst High Intensity Objects (%),[3],14% and 19%
same,Population Membrane Permeable-Phenotype (%),[3],2% and 5%
same,Population Mitotic Cells (%),[3],29% and 73%
same,Population Normal (%),[3],85% and 80%
same,Population Tubulin-Different-Phenotype (%),[3],94% and 44%
same,Total Cell Count,[3],284 and 562
same,Population Fragmented Nuclei (%),[4],6% and 8%
same,Population Hoechst High Intensity Objects (%),[4],10% and 8%
same,Population Membrane Permeable-Phenotype (%),[4],10% and 4%
same,Population Mitotic Cells (%),[4],30% and 81%
same,Population Normal (%),[4],89% and 91%
same,Population Tubulin-Different-Phenotype (%),[4],95% and 56%
same,Population Apoptotic (%),[5],65%
same,Population Fragmented Nuclei (%),[5],17%
same,Population Healthy Nuclei (%),[5],7%
same,Population Hoechst High Intensity Objects (%),[5],15%
same,Population Membrane Permeable-Phenotype (%),[5],15%
same,Population Mitochondria Different-Phenotype (%),[5],94%
same,Population Mitotic Cells (%),[5],34%
same,Population Normal (%),[5],84%
same,Population Pyknosed Nuclei (%),[5],74%
same,Population Tubulin-Different-Phenotype (%),[5],94%
same,Total Cell Count,[5],290
same,Population Apoptotic (%),[6],78%
same,Population Fragmented Nuclei (%),[6],4%
same,Population Healthy Nuclei (%),[6],57%
same,Population Hoechst High Intensity Objects (%),[6],7%
same,Population Membrane Permeable-Phenotype (%),[6],3%
same,Population Mitochondria Different-Phenotype (%),[6],85%
same,Population Mitotic Cells (%),[6],21%
same,Population Normal (%),[6],92%
same,Population Pyknosed Nuclei (%),[6],37%
same,Population Tubulin-Different-Phenotype (%),[6],96%
same,Total Cell Count,[6],199
